{"source": "paper PMC12219203", "about": "(Nature Communications, 2025)", "key": {"NOD1": {"biological_target": "NOD1 (Homo sapiens, UniProt Q9Y239)", "sequence (Q9Y239 whole entry)": "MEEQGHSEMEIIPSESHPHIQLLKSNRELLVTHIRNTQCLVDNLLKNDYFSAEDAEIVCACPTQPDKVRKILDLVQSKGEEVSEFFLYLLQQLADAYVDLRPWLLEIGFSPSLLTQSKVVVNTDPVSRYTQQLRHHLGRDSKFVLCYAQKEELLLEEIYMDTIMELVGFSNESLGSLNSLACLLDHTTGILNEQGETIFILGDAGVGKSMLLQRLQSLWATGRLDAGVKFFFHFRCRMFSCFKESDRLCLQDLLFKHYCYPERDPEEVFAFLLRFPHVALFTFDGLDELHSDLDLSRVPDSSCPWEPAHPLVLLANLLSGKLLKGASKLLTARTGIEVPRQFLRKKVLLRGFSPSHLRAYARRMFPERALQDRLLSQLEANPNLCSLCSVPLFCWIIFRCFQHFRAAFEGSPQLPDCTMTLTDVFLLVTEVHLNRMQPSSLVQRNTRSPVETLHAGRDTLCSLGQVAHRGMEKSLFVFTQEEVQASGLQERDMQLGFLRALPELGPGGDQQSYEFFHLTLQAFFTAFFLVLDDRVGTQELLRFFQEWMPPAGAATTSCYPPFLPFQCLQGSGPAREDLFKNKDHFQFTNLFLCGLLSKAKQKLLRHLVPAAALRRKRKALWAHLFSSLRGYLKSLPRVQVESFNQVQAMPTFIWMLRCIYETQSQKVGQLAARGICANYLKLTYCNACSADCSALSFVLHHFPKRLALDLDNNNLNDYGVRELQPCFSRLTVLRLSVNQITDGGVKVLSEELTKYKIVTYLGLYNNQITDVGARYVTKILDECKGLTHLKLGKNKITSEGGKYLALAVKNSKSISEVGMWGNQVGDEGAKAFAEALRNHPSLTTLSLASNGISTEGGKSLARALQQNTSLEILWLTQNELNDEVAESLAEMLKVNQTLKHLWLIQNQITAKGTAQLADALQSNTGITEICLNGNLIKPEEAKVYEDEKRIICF", "assay": "HEK-Blue NOD1 SEAP reporter assay", "format": "cell-based", "details": "GM, M 20 μM; 18 h", "method_in_brief": "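HEK-Blue hNod1 or hNod2 cells were seeded at 50,000 cells/well in DMEM/10% FBS without selection antibiotics and stimulated at once for 18 h (n = 3). Supernatant was mixed 1:4 with Quanti-Blue and incubated 6 h at 37 °C, and absorbance was read at 620 nm. Values were blanked against water-treated wells, and the respective parental Null cell readouts were subtracted.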"}, "RAW264.7 cells": {"test_system": "RAW264.7 cells", "assay": "Cytokine expression in RAW264.7 macrophages", "format": "cell-based, mouse", "details": "GM 1-4 mM, M 4 mM, 24 h", "method_in_brief": "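RAW264.7 cells were kept in high-glucose IMDM with HEPES, 5% heat-inactivated FBS and penicillin/streptomycin at 37 °C, 5% CO2. They were exposed to test compounds for 24 h (n = 4). Total RNA was extracted with a column kit, and TNF-α and IL-6 transcripts were quantified by RT-qPCR using the 2-ΔΔCt method, normalised to β-act.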"}, "[1]": {"test_system": "WT bone-marrow-derived macrophages (BMDMs)", "assay": "Cytokine gene expression in WT BMDMs", "format": "cell-based, mouse", "details": "GM 2-8 mM, M 8 mM", "method_in_brief": "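Marrow was flushed from the femur and tibia of female SPF C57BL/6J mice and red cells were lysed (NH4Cl/KHCO3). Cells at 200,000 cells/mL were differentiated for 6 days in IMDM with 20 ng/mL GM-CSF or 10% L929 supernatant, then switched to serum-free IMDM. Test compounds were added for 24 h (n = 3). Cytokine transcripts were measured by RT-qPCR (2-ΔΔCt, normalised to β-act).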"}, "THP-1 cells": {"test_system": "THP-1 cells", "assay": "Cytokine expression in THP-1 monocytes", "format": "cell-based, human", "details": "GM 2-8 mM", "method_in_brief": "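THP-1 cells were kept in RPMI 1640 with 10% heat-inactivated FBS. They were seeded at 100,000 cells/well in half-serum medium and stimulated immediately, with MDP 0.4 mM as control. Total RNA was extracted and cytokine transcripts were measured by RT-qPCR; n = 4.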"}, "[2]": {"test_system": "NF-κB signaling in RAW-Dual Tlr4-/- cells", "assay": "RAW-Dual Tlr4-/- NF-κB reporter", "format": "cell-based, mouse", "details": "24 h", "method_in_brief": "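RAW-Dual cells (WT or Tlr4-/-) were seeded at 100,000 cells/well in complete DMEM without selection antibiotics, 24 h before treatment. Test compounds were added for 24 h (n = 3). NF-κB-driven SEAP was read by mixing supernatant 1:4 with Quanti-Blue, incubating 6 h at 37 °C and measuring absorbance at 620 nm, blanked against water-treated wells.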"}, "Tlr4-/- BMDMs": {"test_system": "Tlr4-/- BMDMs", "assay": "Cytokine secretion by Tlr4-/- BMDMs", "format": "cell-based, mouse", "details": "ELISA, 24 h; GM 4 mM, MDP 0.4 mM, LPS 100 ng/mL, CpG 100 nM", "method_in_brief": "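Murine BMDMs were differentiated 6 days in complete medium with 20 ng/mL GM-CSF or 10% L929 supernatant, then switched to serum-free IMDM and stimulated 24 h. Mouse TNF-α and IL-6 in culture supernatants were quantified by sandwich ELISA. Samples were prediluted in 1% BSA in PBS, pH 7.4, where needed.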"}, "[3]": {"biological_target": "recombinant mTLR4 protein (Mus musculus, UniProt Q9QUK6)", "sequence (Q9QUK6 26-638)": "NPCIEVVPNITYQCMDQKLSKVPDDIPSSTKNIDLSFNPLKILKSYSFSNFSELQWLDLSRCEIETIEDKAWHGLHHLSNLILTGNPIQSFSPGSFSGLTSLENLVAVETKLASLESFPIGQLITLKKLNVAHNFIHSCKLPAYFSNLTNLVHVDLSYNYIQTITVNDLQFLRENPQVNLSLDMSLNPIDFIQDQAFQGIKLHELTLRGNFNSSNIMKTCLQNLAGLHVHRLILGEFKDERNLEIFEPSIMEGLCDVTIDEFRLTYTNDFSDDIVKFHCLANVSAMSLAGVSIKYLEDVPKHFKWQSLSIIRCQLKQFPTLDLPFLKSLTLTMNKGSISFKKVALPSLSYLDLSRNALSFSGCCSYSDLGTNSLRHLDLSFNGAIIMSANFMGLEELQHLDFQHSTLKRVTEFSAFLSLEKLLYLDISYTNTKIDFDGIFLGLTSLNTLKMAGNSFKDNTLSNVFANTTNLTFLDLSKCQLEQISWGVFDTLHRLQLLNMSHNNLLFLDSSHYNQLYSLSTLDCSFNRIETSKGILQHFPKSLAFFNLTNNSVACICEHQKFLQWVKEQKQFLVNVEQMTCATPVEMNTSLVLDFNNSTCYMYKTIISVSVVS", "assay": "mTLR4 pulldown by immobilized GM-agarose beads", "format": "binding", "details": "pre-incubation of mTLR4 with excess GM", "method_in_brief": "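An azide-tagged test-compound probe (2.5 mM) was clicked onto alkyne agarose beads (1.2 mM ascorbate, 0.5 mM CuSO4, 0.5 mM THPTA, 4 °C, 3 h); control beads lacked probe. Beads were incubated overnight at 4 °C in water with recombinant mouse TLR4(26-638)-His6 (100 or 50 ng), optionally pre-incubated with free competitor. Flow-through, wash and boiled eluate were analysed by Coomassie-stained SDS-PAGE.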"}, "mTLR4/mMD2 (wt / F119A)": {"biological_target": "mTLR4/mMD2 (wt / F119A) (Mus musculus, UniProt Q9JHF9+Q9QUK6, F119A)", "sequence (Q9QUK6 26-835)": "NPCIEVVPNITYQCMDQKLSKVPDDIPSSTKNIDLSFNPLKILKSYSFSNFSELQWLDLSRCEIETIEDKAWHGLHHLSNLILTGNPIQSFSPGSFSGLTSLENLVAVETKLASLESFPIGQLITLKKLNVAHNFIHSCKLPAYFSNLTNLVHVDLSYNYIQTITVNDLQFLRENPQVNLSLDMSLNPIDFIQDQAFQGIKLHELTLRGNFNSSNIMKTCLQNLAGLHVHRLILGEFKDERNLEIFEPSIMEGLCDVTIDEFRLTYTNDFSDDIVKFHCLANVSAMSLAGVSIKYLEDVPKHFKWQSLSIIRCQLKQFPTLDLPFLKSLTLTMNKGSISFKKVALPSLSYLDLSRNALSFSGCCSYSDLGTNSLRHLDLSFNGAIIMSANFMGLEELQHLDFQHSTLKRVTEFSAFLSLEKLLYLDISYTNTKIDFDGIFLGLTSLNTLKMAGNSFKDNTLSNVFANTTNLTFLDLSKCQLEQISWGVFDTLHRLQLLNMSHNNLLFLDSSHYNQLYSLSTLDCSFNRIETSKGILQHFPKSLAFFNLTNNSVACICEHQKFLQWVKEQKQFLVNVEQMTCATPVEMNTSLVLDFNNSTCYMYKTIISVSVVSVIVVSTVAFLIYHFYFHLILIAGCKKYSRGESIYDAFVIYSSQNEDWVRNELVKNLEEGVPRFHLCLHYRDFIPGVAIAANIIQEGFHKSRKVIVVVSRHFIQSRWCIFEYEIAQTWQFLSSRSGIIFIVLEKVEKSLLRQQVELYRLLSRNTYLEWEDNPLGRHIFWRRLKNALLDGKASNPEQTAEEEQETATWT", "sequence (Q9JHF9 19-160 F119A)": "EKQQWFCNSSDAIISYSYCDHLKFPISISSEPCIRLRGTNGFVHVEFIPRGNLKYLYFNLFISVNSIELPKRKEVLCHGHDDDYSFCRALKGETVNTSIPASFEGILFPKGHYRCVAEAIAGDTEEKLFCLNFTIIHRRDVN", "assay": "NF-κB SEAP in HEK-Blue Null1, mTLR4 wt / mMD2 F119A", "format": "cell-based", "details": "GM 0.4, 0.2 mM, 24 h", "method_in_brief": "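Site-directed mTLR4 or mMD2 variants were made by mutagenesis. HEK-Blue Null1 cells were co-transfected 16 h with 500 ng mTLR4 and mMD2-Myc plasmids (1:1) by lipofection; mock cells got water/Lipofectamine. After a medium change, cells were treated 24 h. Supernatant SEAP was measured with Quanti-Blue (37 °C, 6 h, A620), normalized to H2O-treated cells; mean ± s.e.m., n = 3.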"}, "WT C57BL/6 J mice": {"test_system": "WT C57BL/6 J mice", "assay": "DSS-induced colitis model in WT mice", "format": "in vivo, mouse", "details": "GM 10 mg/kg i.p. daily", "method_in_brief": "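Male SPF C57BL/6J mice aged 7–8 weeks, WT or Tlr4-/- (bred in house), were age-, weight- and sex-matched. They drank 3% (w/v) DSS water for 7 days and were then euthanised. Test compound (10 mg/kg) or PBS (5 mL/kg) was given i.p. daily from 2 days before DSS until the end. Body weight was recorded daily.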"}, "[4]": {"test_system": "NF-κB p65 and MAPK p38 phosphorylation in WT BMDMs", "assay": "Immunoblot of p65 and p38 phosphorylation in WT BMDMs", "format": "cell-based, mouse", "details": "GM 5 mM", "method_in_brief": "(§1)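 Bone-marrow macrophages from WT or Tlr4-/- C57BL/6J mice were stimulated directly with 5 mM test compound or 500 ng/mL LPS. Cells were lysed in Tris/SDS/Triton buffer with protease and phosphatase inhibitors plus 10 mM DTT and boiled, then run on SDS-PAGE and transferred to PVDF. Blots were probed with rabbit antibodies to total or phospho-p65, total or phospho-p38 and GAPDH (1:1000, 4 °C overnight), then HRP anti-rabbit (1:5000).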"}, "[5]": {"test_system": "NF-κB p65 and MAPK p38 phosphorylation in Tlr4-/- BMDMs", "assay": "Immunoblot of p65 and p38 phosphorylation in Tlr4-/- BMDMs", "format": "cell-based, mouse", "details": "GM 5 mM", "method_in_brief": "as §1"}}}
{"compound": "CC(=O)N[C@H]1[C@H](O[C@H]2[C@H](O[C@H](C)C(=O)O)[C@@H](NC(C)=O)C(O)O[C@@H]2CO)O[C@H](CO)[C@@H](O)[C@@H]1O", "note": "(stereo partly drawn) [GM, N-acetylglucosamine-β−1,4-N-acetylmuramic acid]", "values": [{"measurement": "NOD1 activation in HEK-Blue reporter cells (in words)", "setting": "NOD1", "result": "unable to activate NOD1/2"}, {"measurement": "Immuno-stimulatory activity (TNF-α, IL-6) in RAW264.7 (in words)", "setting": "RAW264.7 cells", "result": "dose-dependent immuno-stimulatory activity"}, {"measurement": "Immuno-stimulatory activity (TNF-α, IL-6) in BMDMs (in words)", "setting": "[1]", "result": "dose-dependent immuno-stimulatory activity"}, {"measurement": "Immuno-stimulatory activity in THP-1 (in words)", "setting": "THP-1 cells", "result": "dose-dependent immuno-stimulatory activity"}, {"measurement": "NF-κB signaling in RAW-Dual Tlr4-/- cells (in words)", "setting": "[2]", "result": "minimal activity"}, {"measurement": "TNF-α and IL-6 production in Tlr4-/- BMDMs (in words)", "setting": "Tlr4-/- BMDMs", "result": "fails to elicit increased levels of TNF-α and IL-6"}, {"measurement": "Competition of mTLR4 binding to GM-1-resin by excess free ligand", "setting": "[3]", "result": "dose-dependent decrease in the amount of mTLR4 bound to GM-1-resin"}, {"measurement": "Effect of mutation mMD-2_F119 on NF-κB activity (in words)", "setting": "mTLR4/mMD2 (wt / F119A)", "result": "did not significantly impair the activity of GM"}, {"measurement": "H&E-stained colonic tissue, WT DSS mice", "setting": "WT C57BL/6 J mice; 3% DSS", "result": "reduced epithelial erosion and mononuclear cell infiltration"}, {"measurement": "Colonic Il10, WT DSS mice", "setting": "WT C57BL/6 J mice; 3% DSS, RT-qPCR", "result": "no significant change in Il10 was observed"}, {"measurement": "Colonic cytoprotective factors Keap1 and Hspb1, WT DSS mice", "setting": "WT C57BL/6 J mice; 3% DSS, RT-qPCR", "result": "upregulated"}, {"measurement": "Colonic expression of Tnfa, Il1b, Ccl2, WT DSS mice", "setting": "WT C57BL/6 J mice; 3% DSS, RT-qPCR", "result": "significantly suppressed"}, {"measurement": "Morbidity in mice", "setting": "WT C57BL/6 J mice; without DSS treatment", "result": "did not result in any morbidity in mice"}, {"measurement": "p65 and p38 phosphorylation in WT BMDMs", "setting": "[4]", "result": "mild increase in phosphorylation"}, {"measurement": "p65 and p38 phosphorylation in Tlr4-/- BMDMs", "setting": "[5]", "result": "absence of p65 and p38 phosphorylation"}]}
